From PubChem
SENP8 block-1 – SENP8 protease inhibitors, primary screen, biochemical, luminescence | purified SENP8, Z-RLRGG-aminoluciferin cleavage | inhibition, % at 10 µM | 1.2% of 330,000 active | AID 2540, 2010; in the data active = inhibition above about 50%
SENP6 block – SENP6 protease inhibitors, primary screen, biochemical, luminescence, uHTS. 1.8% of 330,000 active. inhibition, % at 10 µM. Sentrin-specific protease 6 (Homo sapiens), Q9GZR1. Recombinant SENP6 catalytic domain, aminoluciferin luminescence;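 active = inhibition above about 50% at the single tested dose, limit read from the data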
SENP8 block-2 – human SENP8 protease inhibitors, primary screen, biochemical, fluorescence, Nedd8 protein substrate, uHTS | Sentrin-specific protease 8 (Homo sapiens), Q96LD8 | recombinant SENP8 | inhibition, % at 20 µM | 0.64% of 360,000 active; in the data active = inhibition mostly above about 40%, no sharp cut-off; inactive = mostly below about 27%
SENP7 block – SENP7 protease inhibitors, primary screen, biochemical, luminescence, uHTS | 1.5% of 330,000 active | Sentrin-specific protease 7 (Homo sapiens), Q9BQF6 | inhibition, % at 5 µM | recombinant SENP7, Z-RLRGG-aminoluciferin luminescence, 40 min;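 active = inhibition above about 50% at the single test dose, limit read from the data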
Target sequence (Q9BQF6 706-1050 limits assumed): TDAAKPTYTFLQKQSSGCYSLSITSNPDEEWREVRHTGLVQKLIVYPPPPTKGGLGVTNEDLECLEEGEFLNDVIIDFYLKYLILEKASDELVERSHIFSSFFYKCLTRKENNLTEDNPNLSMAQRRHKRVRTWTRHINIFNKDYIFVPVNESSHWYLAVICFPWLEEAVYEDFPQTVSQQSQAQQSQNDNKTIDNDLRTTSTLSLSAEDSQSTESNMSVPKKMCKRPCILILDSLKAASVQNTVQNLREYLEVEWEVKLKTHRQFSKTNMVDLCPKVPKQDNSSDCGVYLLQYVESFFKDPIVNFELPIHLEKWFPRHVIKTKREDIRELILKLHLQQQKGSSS
SENP1 FRET inh – human SENP1 catalytic domain inhibitors, primary screen, biochemical, FRET, uHTS; Sentrin-specific protease 1 (Homo sapiens), Q9P0U3; recombinant SENP1 catalytic domain, CyPet-SUMO1-YPet FRET cleavage; inhibition, % at 10 µM; 0.21% of 360,000 active; AID 624204, 2012;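 active = inhibition at least 30% at 10 µM, raw YFP signal under a set limit, fluorescence ratio 0.5 to 1.5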
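Assay system: hSENP1 catalytic domain, recombinant. Amount: SENP1 enzyme, 20 pM final. Schedule: 50 min reaction, RT, dark. Technique: FRET, CFP and YFP emission. Control set: no-enzyme wells low, DMSO-plus-enzyme wells high control.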
SENP8 conf – SENP8 protease inhibitors, retest, confirmation, biochemical, luminescence, single concentration; inhibition, % at 12.5 µM; Recombinant SENP8, Z-RLRGG-aminoluciferin luminescence, 60 min; 40% of 6,200 active; shares compounds with SENP7 block;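 active = mean inhibition across replicates above about 50%, limit read from the data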
SENP6 conf – SENP6 protease inhibitors, confirmation, biochemical, luminescence, single concentration; shares compounds with SENP7 block; recombinant SENP6, Z-RLRGG-aminoluciferin luminescence; 58% of 6,200 active; AID 488915, 2010; inhibition, % at 12.5 µM
SENP7 confirm – SENP7 protease inhibitors, retest, confirmation, biochemical, luminescence, single concentration | inhibition, % at 12.5 µM | 69% of 6,200 active | shares compounds with SENP7 block | recombinant SENP7, Z-RLRGG-aminoluciferin luminescence, 40 min
Casp3 SENP sel – caspase-3 protease inhibitors, confirmation, selectivity assay for SENP inhibitor project, biochemical, single concentration; shares compounds with SENP7 block; 60% of 6,200 active; AID 488918, 2010; purified caspase-3, Z-DEVD-aminoluciferin luminescence, 60 min; inhibition, % at 12.5 µM;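 active = mean inhibition above about 50%, limit read from the data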
Luc interf – counter-screen for SENP inhibitors: luminescence interference; shares compounds with SENP7 block; AID 488919; Pre-incubated SENP8/Z-RLRGG-aminoluciferin, luciferase luminescence interference; inhibition, % at 12.5 µM; 39% of 6,200 active;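 active = mean inhibition above about 50% when retested at one dose, limit read from the data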
Of the large screens only hits and unclear results are named; the others gave an inactive call (follow-up assays come after a bar, where shown). Only some compounds are listed: those with a hit (about 2.5% of all), similar ones and a draw of the others.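 Rule for the calls, unless noted: active = mean inhibition above about 50% in the one-dose retest (limit read from the data); inactive = the rest.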

COc1ccc(-c2nc(-c3cccnc3)no2)cc1	SENP8 block-1 67, SENP6 block 77, SENP7 block 84 | SENP8 conf 78 | SENP6 conf 78 | SENP7 confirm 96 | Casp3 SENP sel 86 | Luc interf inactive
CSc1ccc(/C=N/NC(=O)CNc2cccc3ccccc23)cc1	SENP6 block 73
Cc1cc(C(F)(F)F)c(C#N)c(SCC(=O)Nc2nc3ccccc3s2)n1	SENP8 block-1 89, SENP6 block 80, SENP7 block 91 | SENP8 conf inactive | SENP6 conf inactive | SENP7 confirm inactive | Casp3 SENP sel inactive | Luc interf inactive
CCc1sc(C(=O)Nc2ncccc2O)cc1C	SENP6 block 69, SENP7 block 66 | SENP8 conf 62 | SENP6 conf 59 | SENP7 confirm 87 | Casp3 SENP sel 83 | Luc interf 64
O=C(Nc1ccc(S(=O)(=O)Nc2ncccn2)cc1)c1ccccc1NS(=O)(=O)c1ccc(Cl)cc1	none
COCCNC(=O)CN(C(=O)c1ccc(N2CCCC2)nc1)c1ccc(F)c(Cl)c1	SENP8 block-1 56.1, SENP6 block 50.7 | SENP8 conf inactive | SENP6 conf inactive | SENP7 confirm inactive | Casp3 SENP sel inactive | Luc interf inactive
CCOC(=O)c1sc(Nc2ccccc2Cl)nc1C	SENP6 block 63 | SENP8 conf inactive | SENP6 conf inactive | SENP7 confirm 73 | Casp3 SENP sel inactive | Luc interf inactive
CCCCCCCNC(=O)C1CC(=O)N(C)C(=Nc2ccc(OC)cc2)S1 (centres undefined)	none
O=C(Nc1cccnc1)c1cc(-c2ccccc2O)on1	SENP8 block-1 88, SENP7 block 96 | SENP8 conf 73 | SENP6 conf 72 | SENP7 confirm 99 | Casp3 SENP sel 91 | Luc interf 89
Clc1ccccc1/C=C/c1nc(-c2cccnc2)no1	SENP8 block-1 69.4, SENP6 block 88.4, SENP7 block 76.7 | SENP8 conf 56.2 | SENP6 conf 68.5 | SENP7 confirm 89.0 | Casp3 SENP sel 56.1 | Luc interf inactive
O=C(CNc1cccc2ccccc12)N/N=C/c1ccc([N+](=O)[O-])o1	SENP6 block 80.4 | SENP8 conf inactive | SENP6 conf inactive | SENP7 confirm inactive | Casp3 SENP sel inactive | Luc interf inactive
COc1ccccc1OCc1nc2ccccc2n1C	none
CC(C)NCC(O)c1ccc(NS(C)(=O)=O)cc1 (centres undefined)	none
O=[N+]([O-])c1ccc(-c2nc(-c3ccncc3)no2)cc1	none
CCOc1ccc(C(=O)Nc2ccc(C(F)(F)F)n(C)c2=O)cc1	none
O=c1[nH]cnc(O)c1C(c1ccc([N+](=O)[O-])cc1)c1c(O)nc[nH]c1=O	none
O=C(COC(=O)/C=C/c1ccc(OC(F)F)cc1)NC1CCCCCC1	none
CC1(C)O[C@@H]2[C@H](O1)[C@@H](CO)O[C@H]2n1ccc(=O)[nH]c1=O	none
O=C(NCc1ccc(F)cc1)c1cnn2ccccc12	none
COCC(C)NC(=O)c1noc2c1CCc1cc(OC)ccc1-2 (centres undefined)	SENP6 block 53, SENP7 block 52 | SENP8 conf inactive | SENP6 conf inactive | SENP7 confirm 74 | Casp3 SENP sel 73 | Luc interf 60
